Here are results for one molecule from ChEMBL document CHEMBL1152806, “Discovery of a potent, selective, and orally efficacious pyrimidinooxazinyl bicyclooctaneacetic acid diacylglycerol acyltransferase-1 inhibitor” (J Med Chem, 2009).

In data set [1] the test system is Rattus norvegicus. As to the kind of experiment: Reduction of adipose triacylglycerol synthesis in 14 hrs fasted Han-Wistar rat assessed as decrease in ratio of [3H]palmitic acid incorporation into TAG and DAG at 1 mg/kg, po after 1.5 hrs relative to control. Type of data set: functional. Further details: scale not given: the % may be the effect or the level left. The method, boiled down: (§1)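 Male Han-Wistar rats (~300 g) on chow diet were given compound by oral gavage, suspended in HPMC/Tween. At 1.5 h they were anaesthetised with inactin and a bolus of [3H]-palmitic acid was given via a jugular cannula. Epididymal fat was taken 20 min later, homogenised in duplicate with [14C]-oleic acid internal standard, and lipids separated by HPLC. Result is % reduction of the TAG/DAG label ratio versus vehicle; n = 10.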

A short description of data set [2]: Metabolic stability in dog hepatocytes assessed as conversion to acyl glucuronide form after 2 hrs. It is filed as ADME, cell-based, Canis lupus familiaris, Hepatocyte.
Data set [3] can be described thus: Bioavailability in rat at 1 to 3 mg/kg. It is filed as ADME, organism-based. To be noted: in vivo.
Data set [4] can be described thus: Apparent permeability from apical to basolateral side in MDCK cells at 10 uM. Type of data set: ADME, cell-based, Canis lupus familiaris. To be noted: dog, read-out: permeability. The method, boiled down: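 Cultured MDCK cells incubated with compound at 10 µM; apparent permeability (Papp, ×10^-6 cm/s) measured in both apical-to-basolateral and basolateral-to-apical directions.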

The nature of data set [5]: Lipophilicity, log D of the compound. Type of data set: physicochemical. The settings on record: octanol/water.
Data set [6] in a line: Volume of distribution at steady state in dog at 1 to 3 mg/kg. It is filed as ADME, organism-based, Canis lupus familiaris. Set-up: dose 1-3 mg/kg. The settings on record: in vivo, read-out: Vdss.
Data set [7] has as its system Rattus norvegicus. The experiment in a line: Reduction of adipose triacylglycerol synthesis in 14 hrs fasted Han-Wistar rat assessed as decrease in ratio of [3H]palmitic acid incorporation in to TAG and DAG at 3 mg/kg, po after 1.5 hrs relative to control. Further details: scale not given: the % may be the effect or the level left. Type of data set: functional. The method, boiled down:
as §1

Data set [8] addresses T1, Diacylglycerol O-acyltransferase 1 (Rattus norvegicus, UniProt Q9ERM3).
T1 sequence (Q9ERM3 whole entry): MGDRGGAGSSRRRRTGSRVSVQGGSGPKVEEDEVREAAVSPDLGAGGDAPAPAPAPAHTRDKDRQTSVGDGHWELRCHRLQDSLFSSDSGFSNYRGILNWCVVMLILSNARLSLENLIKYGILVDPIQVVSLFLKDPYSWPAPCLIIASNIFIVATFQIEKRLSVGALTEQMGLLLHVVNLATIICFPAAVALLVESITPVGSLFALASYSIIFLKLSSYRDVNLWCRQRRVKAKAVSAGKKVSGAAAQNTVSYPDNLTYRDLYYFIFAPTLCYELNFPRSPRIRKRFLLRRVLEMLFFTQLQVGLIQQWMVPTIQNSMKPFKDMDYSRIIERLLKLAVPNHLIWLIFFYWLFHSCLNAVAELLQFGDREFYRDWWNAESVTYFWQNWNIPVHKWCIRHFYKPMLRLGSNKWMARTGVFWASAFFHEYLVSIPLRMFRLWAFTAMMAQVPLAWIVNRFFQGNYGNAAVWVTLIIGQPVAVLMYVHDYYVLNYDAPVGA
The experiment in a line: Inhibition of rat microsomal DGAT1 by liquid scintillography.

The nature of data set [9]: Metabolic stability in dog assessed as urinary excretion of acyl glucuronide form after 2 hrs. It is filed as ADME, Canis lupus familiaris, Urine. The method, boiled down: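 Parent-related material excreted as acyl glucuronide measured in a 2 h urine sample collected after dosing in dog.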
Data set [10] deals with T2, Diacylglycerol O-acyltransferase 1 (Homo sapiens, UniProt O75907).
T2 sequence (O75907 whole entry): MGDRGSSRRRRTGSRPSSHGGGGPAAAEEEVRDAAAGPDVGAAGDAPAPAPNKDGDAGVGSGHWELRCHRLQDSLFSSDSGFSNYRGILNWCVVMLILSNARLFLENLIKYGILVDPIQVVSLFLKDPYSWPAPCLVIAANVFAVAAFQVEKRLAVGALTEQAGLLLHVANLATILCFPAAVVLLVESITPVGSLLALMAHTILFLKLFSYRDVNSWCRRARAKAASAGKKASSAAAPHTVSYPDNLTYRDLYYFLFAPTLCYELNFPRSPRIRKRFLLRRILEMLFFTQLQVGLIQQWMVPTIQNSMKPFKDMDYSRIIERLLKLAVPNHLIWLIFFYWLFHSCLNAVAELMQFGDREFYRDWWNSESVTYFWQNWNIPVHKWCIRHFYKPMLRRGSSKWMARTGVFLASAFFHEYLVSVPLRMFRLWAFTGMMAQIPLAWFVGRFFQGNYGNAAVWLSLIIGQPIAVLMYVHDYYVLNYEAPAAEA
The experiment in a line: Inhibition of human recombinant DGAT1 expressed in Sf9 cells by liquid scintillography.

Data set [11] in a line: Half life in rat at 1 to 3 mg/kg, po. Further details: dose 1-3 mg/kg, route oral. To be noted: in vivo. Type of data set: ADME, organism-based.
For data set [12], the target named is CYP3A4 (Homo sapiens, UniProt P08684). The experiment in a line: Inhibition of CYP3A4 at 30 uM. Type of data set: ADME.
Data set [13] relates to Rattus norvegicus. As to the kind of experiment: Reduction of plasma triacylglycerol excursion in 14 hrs fasted Han-Wistar rat at 1 mg/kg, po treated 2 hrs before bolus corn oil administration measured 1.5 hrs post corn oil challenge by oral lipid tolerance test relative to control. Type of data set: functional. Further details: scale not given: the % may be the effect or the level left. The method, boiled down: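 Male Han-Wistar rats (~230 g) on chow diet were fasted 14 h and given compound by oral gavage, suspended in HPMC/Tween. A corn oil bolus (5 mL/kg) followed 2 h later. After 1.5 h, blood was drawn from the abdominal vena cava and plasma TAG measured colorimetrically (GPO-PAP). Result is % reduction versus vehicle-treated controls; n = 6.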

Data set [14] in a line: Half life in rat at 1 to 3 mg/kg, iv. Type of data set: ADME, organism-based. Further details: dose 1-3 mg/kg, route intravenous. To be noted: in vivo.
Data set [15] is described as follows: Bioavailability in marmosets at 1 to 3 mg/kg. Type of data set: ADME, organism-based. The settings on record: callitrichinae sp., in vivo.
Data set [16] addresses T3, Sterol O-acyltransferase 1 (Homo sapiens, UniProt P35610).
T3 sequence (P35610 whole entry): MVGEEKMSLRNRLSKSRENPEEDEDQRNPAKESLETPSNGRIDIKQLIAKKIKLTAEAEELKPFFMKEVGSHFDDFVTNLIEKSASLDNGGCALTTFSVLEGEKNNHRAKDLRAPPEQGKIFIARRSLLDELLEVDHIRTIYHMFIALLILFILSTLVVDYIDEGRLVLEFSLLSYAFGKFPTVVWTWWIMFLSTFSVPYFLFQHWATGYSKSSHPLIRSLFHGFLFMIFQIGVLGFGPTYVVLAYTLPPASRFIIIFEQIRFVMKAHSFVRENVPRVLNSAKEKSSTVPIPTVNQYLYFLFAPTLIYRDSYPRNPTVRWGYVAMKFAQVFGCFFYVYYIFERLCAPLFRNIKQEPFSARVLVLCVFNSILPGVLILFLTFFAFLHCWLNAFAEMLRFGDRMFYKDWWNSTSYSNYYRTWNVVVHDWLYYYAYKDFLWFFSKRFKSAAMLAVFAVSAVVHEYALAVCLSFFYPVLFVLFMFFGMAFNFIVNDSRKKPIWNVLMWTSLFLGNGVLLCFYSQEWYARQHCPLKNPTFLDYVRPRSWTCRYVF
As to the kind of experiment: Inhibition of human ACAT1 by liquid scintillography.

Data set [17] is described as follows: Volume of distribution at steady state in marmosets at 1 to 3 mg/kg. It is filed as ADME, organism-based. Set-up: dose 1-3 mg/kg. To be noted: callitrichinae sp., in vivo; read-out: Vdss.
The nature of data set [18]: Volume of distribution at steady state in rat at 1 to 3 mg/kg. It is filed as ADME, organism-based. To be noted: in vivo, read-out: Vdss. Further details: dose 1-3 mg/kg.
A short description of data set [19]: Metabolic stability in marmosets alamethicin-activated microsomes assessed as conversion to acyl glucuronide form after 1 hr. To be noted: callitrichinae sp. It is filed as ADME, Microsome.

Chain of CYP3A4 (P08684 whole entry): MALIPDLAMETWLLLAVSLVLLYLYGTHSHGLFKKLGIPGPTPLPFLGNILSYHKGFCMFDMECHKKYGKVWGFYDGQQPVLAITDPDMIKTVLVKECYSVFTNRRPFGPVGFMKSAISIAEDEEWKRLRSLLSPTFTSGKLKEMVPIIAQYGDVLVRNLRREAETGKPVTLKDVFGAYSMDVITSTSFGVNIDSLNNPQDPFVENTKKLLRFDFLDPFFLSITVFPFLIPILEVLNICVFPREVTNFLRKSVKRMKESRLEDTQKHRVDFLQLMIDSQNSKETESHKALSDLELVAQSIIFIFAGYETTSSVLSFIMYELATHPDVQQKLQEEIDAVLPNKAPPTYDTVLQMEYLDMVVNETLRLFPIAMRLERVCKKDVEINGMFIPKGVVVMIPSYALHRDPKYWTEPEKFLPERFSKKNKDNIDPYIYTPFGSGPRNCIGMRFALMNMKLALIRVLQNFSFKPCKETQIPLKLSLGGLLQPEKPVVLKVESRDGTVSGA

A word on the bioavailability: it is the share of a dose that reaches the circulation, judged against a reference dose that is usually intravenous. What is called logD is the decadic logarithm of the distribution of all forms, ionised or not, between an organic phase and buffer at a given pH. One may read the IC50 as the midpoint of a concentration-inhibition curve. For orientation: half-life means the time in which the quantity being followed falls by half. The term inhibition denotes the share of the control response that was lost under treatment. In the case of `CC1(C)Oc2ncnc(N)c2N=C1c1ccc(C23CCC(CC(=O)O)(CC2)CC3)cc1`, the results for the Activity in [1], in data set [7] and in [13] were 37%, 57% and 72%, respectively. The Stability in [2] was 38%; in data set [9], 82%; in [19] it was 15%. Also, the values for the bioavailability in data set [3] and in [15] were 72% and 61%, respectively. The Papp A→B at 10 µM in data set [4] was determined as 18 ×10⁻⁶ cm/s. Besides, the logD in [5] is 1.9. Also, the results for the Vd in [6], in [17] and in [18] were 1 L/kg, 0.88 L/kg and 0.7 L/kg, respectively. Further, the IC50 in data set [8] turned out to be 9 nM; in data set [10] it was 15 nM; in data set [16], 5200 nM. In addition, the figures for the half-life in [11] and in data set [14] were 5.4 h and 7 h, respectively. Besides, in [12], the inhibition at 30 µM was < 25%.
